Results taken from paper PMC6805150 (Bioorganic & medicinal chemistry, 2014).
No end group written: not given here.

What was measured:
Jurkat T cells = assay: CellTiter-GLO cell viability/proliferation assay; details: 4 μM, 24 h (Table 1)
recombinant IKKε = target: T1, recombinant IKKε (Homo sapiens, UniProt Q14164); assay: LANCE Ultra TR-FRET kinase assay, recombinant IKKε; assay type: biochemical; details: 20 μM AdAr; ATP near apparent Km; vs solvent control; ± SD, 3–4 experiments
T1 sequence (Q14164 1-716): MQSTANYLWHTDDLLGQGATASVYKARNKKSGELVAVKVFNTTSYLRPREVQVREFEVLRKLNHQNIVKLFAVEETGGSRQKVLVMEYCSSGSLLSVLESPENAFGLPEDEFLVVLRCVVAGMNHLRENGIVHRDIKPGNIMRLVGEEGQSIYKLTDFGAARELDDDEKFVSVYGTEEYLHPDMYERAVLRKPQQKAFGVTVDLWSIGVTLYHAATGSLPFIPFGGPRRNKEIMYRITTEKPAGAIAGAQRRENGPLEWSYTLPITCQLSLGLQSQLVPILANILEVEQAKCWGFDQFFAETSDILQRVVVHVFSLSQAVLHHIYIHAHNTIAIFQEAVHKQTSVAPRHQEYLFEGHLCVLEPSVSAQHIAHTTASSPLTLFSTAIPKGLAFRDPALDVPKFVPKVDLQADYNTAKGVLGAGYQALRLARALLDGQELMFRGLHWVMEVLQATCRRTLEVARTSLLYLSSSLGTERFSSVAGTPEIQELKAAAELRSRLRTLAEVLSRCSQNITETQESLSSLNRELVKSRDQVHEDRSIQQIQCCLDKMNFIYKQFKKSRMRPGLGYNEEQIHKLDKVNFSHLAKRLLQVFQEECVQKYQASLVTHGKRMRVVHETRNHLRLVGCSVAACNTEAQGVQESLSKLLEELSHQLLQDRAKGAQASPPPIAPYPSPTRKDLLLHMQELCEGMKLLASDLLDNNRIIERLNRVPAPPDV
How it was run: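 Recombinant IKKε enzyme, 2 nM final, in Hepes pH 7.4 kinase buffer (10 mM MgCl₂, 1 mM EGTA, 2 mM DTT, 0.01% Tween-20). Substrate was 50 nM ULight-rpS6, with 5 μM ATP, run 2 h at room temperature. The reaction was quenched with 20 mM EDTA containing 2 nM Eu-anti-phospho antibody. After 2 h, TR-FRET was read at 615 and 665 nm (340 nm excitation). Percent inhibition was taken versus solvent control; triplicate points.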

recombinant IKKα = target: T2, recombinant IKKα (Homo sapiens, UniProt O15111); assay: LANCE Ultra TR-FRET kinase assay, recombinant IKKα; assay type: biochemical; details: 20 μM AdAr; ATP near apparent Km; vs solvent control; ± SD, 3–4 experiments
T2 sequence (O15111 1-745): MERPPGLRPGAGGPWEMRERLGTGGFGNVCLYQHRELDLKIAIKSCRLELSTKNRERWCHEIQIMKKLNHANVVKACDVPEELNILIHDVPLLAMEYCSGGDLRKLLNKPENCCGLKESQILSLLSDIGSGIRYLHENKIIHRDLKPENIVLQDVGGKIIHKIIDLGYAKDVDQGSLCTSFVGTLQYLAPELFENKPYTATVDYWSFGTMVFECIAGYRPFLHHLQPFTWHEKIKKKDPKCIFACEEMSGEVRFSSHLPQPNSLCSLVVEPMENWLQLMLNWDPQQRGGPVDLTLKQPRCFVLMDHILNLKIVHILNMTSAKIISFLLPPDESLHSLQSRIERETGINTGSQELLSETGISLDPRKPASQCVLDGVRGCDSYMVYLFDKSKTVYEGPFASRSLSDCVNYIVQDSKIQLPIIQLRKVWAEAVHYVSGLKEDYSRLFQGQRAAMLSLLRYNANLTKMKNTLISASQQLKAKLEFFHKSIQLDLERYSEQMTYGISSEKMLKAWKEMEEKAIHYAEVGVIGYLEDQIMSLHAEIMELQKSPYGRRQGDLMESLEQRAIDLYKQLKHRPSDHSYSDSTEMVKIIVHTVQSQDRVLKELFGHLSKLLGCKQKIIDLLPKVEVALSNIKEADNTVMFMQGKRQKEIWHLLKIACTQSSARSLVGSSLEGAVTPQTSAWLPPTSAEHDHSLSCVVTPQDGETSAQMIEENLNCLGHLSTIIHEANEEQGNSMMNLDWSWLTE
How it was run: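 Reaction stopped with 20 mM EDTA plus 2 nM Eu-labelled phospho-specific antibody. TR-FRET (ex 340 nm; 615/665 nm) read 2 h later. Counts normalized; inhibition relative to solvent control; triplicates.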

recombinant IKKβ = target: T3, recombinant IKKβ (Homo sapiens, UniProt O14920); assay: LANCE Ultra TR-FRET kinase assay, recombinant IKKβ; assay type: biochemical
T3 sequence (O14920 1-756): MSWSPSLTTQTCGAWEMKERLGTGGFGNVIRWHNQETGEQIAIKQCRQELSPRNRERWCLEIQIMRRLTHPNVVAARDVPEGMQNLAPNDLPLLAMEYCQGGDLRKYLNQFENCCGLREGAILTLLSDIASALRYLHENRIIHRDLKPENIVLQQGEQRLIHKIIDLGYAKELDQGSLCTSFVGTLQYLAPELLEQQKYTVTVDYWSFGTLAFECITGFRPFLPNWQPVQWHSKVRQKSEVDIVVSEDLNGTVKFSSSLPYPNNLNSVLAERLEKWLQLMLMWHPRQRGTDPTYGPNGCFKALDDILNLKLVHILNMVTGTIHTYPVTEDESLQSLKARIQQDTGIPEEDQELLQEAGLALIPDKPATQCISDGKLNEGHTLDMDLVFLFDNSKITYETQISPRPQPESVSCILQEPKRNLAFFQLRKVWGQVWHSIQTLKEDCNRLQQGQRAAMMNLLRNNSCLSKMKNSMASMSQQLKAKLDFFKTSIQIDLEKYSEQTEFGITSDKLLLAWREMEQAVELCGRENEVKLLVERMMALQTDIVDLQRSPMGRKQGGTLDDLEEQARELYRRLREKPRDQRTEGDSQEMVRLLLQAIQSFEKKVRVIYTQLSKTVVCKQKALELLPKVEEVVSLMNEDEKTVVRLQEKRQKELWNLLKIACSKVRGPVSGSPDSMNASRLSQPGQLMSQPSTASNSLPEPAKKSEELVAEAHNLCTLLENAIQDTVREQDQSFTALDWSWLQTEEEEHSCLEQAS
How it was run: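 Purified recombinant IKKβ (1 nM) in Hepes pH 7.4 buffer with MgCl₂, EGTA, DTT and Tween-20; 50 nM ULight-IκBα peptide substrate; 1.25 μM ATP. Runs 1 h at room temperature, then stopped with 20 mM EDTA plus 2 nM Eu-labelled phospho-specific antibody for TR-FRET. Activity is % of solvent control, 3–4 experiments in triplicate.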

[1] = target: T4, GST-RXRα LBD with D22 coactivator peptide (Homo sapiens, UniProt P19793); assay: TR-FRET RXR LBD-coactivator peptide recruitment assay, D22 peptide; assay type: biochemical; details: in combination with a low concentration of CD3254 agonist (Figure S2)
T4 sequence (P19793 227-458 limits assumed): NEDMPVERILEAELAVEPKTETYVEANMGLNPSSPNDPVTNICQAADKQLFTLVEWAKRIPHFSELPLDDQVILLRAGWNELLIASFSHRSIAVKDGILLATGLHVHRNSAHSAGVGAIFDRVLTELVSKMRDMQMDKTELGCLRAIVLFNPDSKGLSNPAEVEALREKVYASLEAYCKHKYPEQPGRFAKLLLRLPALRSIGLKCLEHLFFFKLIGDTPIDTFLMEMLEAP
How it was run: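 5 nM GST-RXRα LBD incubated at room temperature with 150 nM fluorescein-D22 peptide in 25 mM Hepes pH 7.4, 100 mM NaCl, 0.025% BSA, 5% glycerol, 0.005% Tween-20, 2.5 mM DTT. Ligand or DMSO (≤1%) added; 2 nM Tb-anti-GST antibody for detection. After 4 h, TR-FRET read at 495 and 520 nm. The 520/495 ratio was expressed as Delta F% against controls lacking GST-RXRα.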

RXRα = target: T5, RXRα (Homo sapiens, UniProt P19793); assay: Gal4-RXRα transactivation assay in HEK-293-luciferase reporter cells; assay type: cell-based
T5 sequence (P19793 1-462): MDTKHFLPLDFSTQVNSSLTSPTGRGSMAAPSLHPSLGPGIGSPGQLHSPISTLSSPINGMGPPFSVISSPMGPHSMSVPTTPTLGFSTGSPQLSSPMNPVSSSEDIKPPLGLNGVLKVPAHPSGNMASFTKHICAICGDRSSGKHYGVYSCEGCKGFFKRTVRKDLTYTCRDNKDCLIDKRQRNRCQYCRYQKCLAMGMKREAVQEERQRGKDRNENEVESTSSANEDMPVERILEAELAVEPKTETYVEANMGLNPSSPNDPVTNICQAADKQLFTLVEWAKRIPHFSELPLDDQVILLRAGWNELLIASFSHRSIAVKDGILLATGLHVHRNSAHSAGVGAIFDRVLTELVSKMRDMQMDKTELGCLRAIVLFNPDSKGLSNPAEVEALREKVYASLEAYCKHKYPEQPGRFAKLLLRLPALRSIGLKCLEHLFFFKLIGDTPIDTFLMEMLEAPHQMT

GST-RXRα LBD = assay: AlphaScreen or HTRF

O=C(O)c1ccc(-c2cnc(-c3ccc(O)c(C45CC6CC(CC(C6)C4)C5)c3)s2)cc1 [8a, 4-[2-(3-Adamantan-1-yl-4-hydroxyphenyl)thiazol-5-yl]benzoic Acid]
inhibition of Jurkat cell viability (Jurkat T cells): > 85%

(E)-3-[2-(3-Acetamidopropoxy)-3-(adamant-1-yl)-4-hydroxybiphenyl-4-yl]acrylic Acid [2c]
% Inhibition of IKK activity IKKε (recombinant IKKε): 14.4 ± 4.1%
% Inhibition of IKK activity IKKα (recombinant IKKα): 5.0 ± 4.9%
% Inhibition of IKK activity IKKβ (recombinant IKKβ; 20 μM AdAr, ATP near apparent Km, vs solvent control, ± SD, 3–4 experiments): 0%

CCCCCOc1cc2c(cc1-c1cc(/C=C/C(=O)O)ccc1O)C(C)(C)CCC2(C)C [34, UVI3003, reference compound]
inhibition of RXRα LBD/D22 binding stimulated by CD3254 [1]: complete inhibition

Cc1cc(O)c(C23CC4CC(CC(C4)C2)C3)cc1-c1ccc(CC(=O)O)cc1Cl [6a]
inhibition of RXRα LBD/D22 binding stimulated by CD3254 [1]: 25%

COCCOCOc1ccc(-c2ncc(-c3ccc(C(=O)O)cc3)s2)cc1C12CC3CC(CC(C3)C1)C2 [8c, 4-[2-(3-Adamantan-1-yl-4-[(2-methoxyethoxy)methoxy]phenyl)thiazol-5-yl]benzoic Acid]
Gal4-RXRα transactivation, % of the maximum activity observed with control rexinoid CD3254 (RXRα; 4 μM AdAr, CD3254 1 μM): ~ 20%
RXR Profile Agonist (fold induction of RXRα activity) (RXRα; AdArs 4 μM, positive control CD3254 1 μM, vs solvent control cells): 3 fold induction

Cc1cc(O)c(C23CC4CC(CC(C4)C2)C3)cc1-c1ccc2cc(C(=O)O)ccc2c1Cl [4a]
inhibition in Gal4-RXRα transactivation assay, antagonist mode (RXRα; 100 nM CD3254 plus 4 μM AdAr): 30%
potency against IKKβ relative to MX781 3 (times more potent) (recombinant IKKβ; ratio of IC50 values): about 2.5 times
inhibition of RXRα LBD/D22 binding stimulated by CD3254 [1]: 25%
inhibition of Jurkat cell viability (Jurkat T cells): > 85%

B1: biotinylated SRC-1-676-700 peptide (peptide)
peptide: CPSSHSSLTERHKILHRLLQEGSPSK
modifications: biotin on the added C-terminal lysine (-K-biotin)
Delta F% (ligand: 4a) (GST-RXRα LBD): 53%
Delta F% (ligand: 4b) (GST-RXRα LBD): 187%
Delta F% (ligand: 5a) (GST-RXRα LBD): 373%
Delta F% (ligand: 5b) (GST-RXRα LBD): 437%
Delta F% (ligand: 5c) (GST-RXRα LBD): 152%
Delta F% (ligand: 6a) (GST-RXRα LBD): 81%
Delta F% (ligand: 6b) (GST-RXRα LBD): 422%
Delta F% (ligand: 7a) (GST-RXRα LBD): 162%
Delta F% (ligand: 8a) (GST-RXRα LBD): 183%
Delta F% (ligand: 8b) (GST-RXRα LBD): 117%
Delta F% (ligand: 8c) (GST-RXRα LBD): 159%
Delta F% (ligand: 9a) (GST-RXRα LBD): 116%
Delta F% (ligand: 9b) (GST-RXRα LBD): 106%
Delta F% (ligand: 9c) (GST-RXRα LBD): 122%
Delta F% (ligand: 10a) (GST-RXRα LBD): 111%
Delta F% (ligand: 10c) (GST-RXRα LBD): 172%
Delta F% (ligand: 7d) (GST-RXRα LBD): 133%
Delta F% (ligand: 8d) (GST-RXRα LBD): 115%
Delta F% (ligand: 9d) (GST-RXRα LBD): 106%
Delta F% (ligand: CD3254 33) (GST-RXRα LBD): 561%
Delta F% (no ligand) (GST-RXRα LBD): 148%

B2: fluorescein labeled D22 coactivator peptide (peptide)
peptide: fluorescein-LPYEGSLLLKLLRAPVEEV
% inhibition of the CD3254-stimulated interaction (by 4a) (GST-RXRα LBD): 25%
% inhibition of the CD3254-stimulated interaction (by 6a) (GST-RXRα LBD): 25%
Delta F% (ligand: 4a) (GST-RXRα LBD): 29%
Delta F% (ligand: 4b) (GST-RXRα LBD): 159%
Delta F% (ligand: 5a) (GST-RXRα LBD): 487%
Delta F% (ligand: 5b) (GST-RXRα LBD): 654%
Delta F% (ligand: 5c) (GST-RXRα LBD): 113%
Delta F% (ligand: 6b) (GST-RXRα LBD): 214%
Delta F% (ligand: 7a) (GST-RXRα LBD): 156%
Delta F% (ligand: 7c) (GST-RXRα LBD): 127%
Delta F% (ligand: 8a) (GST-RXRα LBD): 94%
Delta F% (ligand: 8b) (GST-RXRα LBD): 113%
Delta F% (ligand: 8c) (GST-RXRα LBD): 133%
Delta F% (ligand: 9c) (GST-RXRα LBD): 119%
Delta F% (ligand: 10a) (GST-RXRα LBD): 102%
Delta F% (ligand: 10c) (GST-RXRα LBD): 170%
Delta F% (ligand: 9d) (GST-RXRα LBD): 87%
Delta F% (ligand: CD3254 33) (GST-RXRα LBD): 416%
Delta F% (no ligand) (GST-RXRα LBD): 100%
